{"source": "ChEMBL document CHEMBL1140904", "about": "“Synthesis and analysis of novel glycerolipids for the treatment of metabolic syndrome” (J Med Chem, 2009)", "key": {"Rattus norvegicus [1]": {"tested_on": "Rattus norvegicus", "assay": "Effect on fatty acid composition in Wistar rat assessed as change in plasma LCn-6/18:2 level at dose equivalent to 85 umol of tetradecylthioacetic acid, po after 6 days", "type": "functional"}, "Rattus norvegicus [2]": {"tested_on": "Rattus norvegicus", "assay": "Induction of PPAR-alpha-regulated HMG-CoA synthase activity in po dosed Wistar rat after 6 days", "type": "functional, organism-based", "in_short": "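Wistar rats were gavaged daily for 6 days at 85 or 250 µmol TTA-equivalent in 0.5% CMC, with palmitic acid controls. HMG-CoA synthase activity was assayed in the liver postnuclear fraction by the Clinkenbeard method. Mean ± SD, 5 rats/group.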"}, "Rattus norvegicus [3]": {"tested_on": "Rattus norvegicus", "assay": "Effect on fatty acid composition in Wistar rat assessed as change in plasma 18;2, n-6 level at dose equivalent to 85 umol of tetradecylthioacetic acid, po after 6 days", "type": "functional"}, "Rattus norvegicus [4]": {"tested_on": "Rattus norvegicus", "assay": "Effect on fatty acid composition in Wistar rat assessed as change in liver MUFA level at dose equivalent to 250 umol of tetradecylthioacetic acid, po after 6 days", "type": "functional", "in_short": "(§1)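 Male Wistar rats were gavaged once daily for 6 days with compound in 0.5% CMC at 85 or 250 µmol TTA-equivalent per animal. Controls received palmitic acid. Liver was homogenized in 0.25 M sucrose/10 mM HEPES pH 7.4/1 mM EDTA at 0-4 °C. Lipids were extracted with chloroform:methanol 2:1 and spiked with 21:0 internal standard. Fatty acids were BF3-methanol transesterified and quantified as wt%. Values are mean ± SD, n=5.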"}, "Rattus norvegicus [5]": {"tested_on": "Rattus norvegicus", "assay": "Effect on fatty acid composition in Wistar rat assessed as change in plasma MUFA level at dose equivalent to 85 umol of tetradecylthioacetic acid, po after 6 days", "type": "functional"}, "Liver": {"tested_on": "Liver", "assay": "Drug concentration in Wistar rat liver assessed as tetradecylthioacetic acid at dose equivalent to 85 umol of tetradecylthioacetic acid, po after 6 days", "type": "ADME, organism-based", "conditions": "in vivo, 144 h", "in_short": "as §1"}, "Rattus norvegicus [6]": {"tested_on": "Rattus norvegicus", "assay": "Induction of PPAR-alpha-regulated CPT2 activity in po dosed Wistar rat after 6 days", "type": "functional, organism-based", "in_short": "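Wistar rats were dosed orally for 6 days (85 or 250 µmol TTA-equivalent in 0.5% CMC; palmitic acid controls). CPT-II activity was measured in the liver mitochondrial fraction, prepared from sucrose/HEPES pH 7.4/EDTA homogenate at 0-4 °C. Means ± SD from 5 rats per group.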"}, "Rattus norvegicus [7]": {"tested_on": "Rattus norvegicus", "assay": "Effect on fatty acid composition in Wistar rat assessed as change in plasma LCn-6/18:2 level at dose equivalent to 250 umol of tetradecylthioacetic acid, po after 6 days", "type": "functional"}, "Rattus norvegicus [8]": {"tested_on": "Rattus norvegicus", "assay": "Effect on fatty acid composition in Wistar rat assessed as change in liver 18;2, n-6 level at dose equivalent to 85 umol of tetradecylthioacetic acid, po after 6 days", "type": "functional", "in_short": "as §1"}, "Rattus norvegicus [9]": {"tested_on": "Rattus norvegicus", "assay": "Effect on fatty acid composition in Wistar rat assessed as change in liver saturated fatty acid level at dose equivalent to 85 umol of tetradecylthioacetic acid, po after 6 days", "type": "functional", "in_short": "as §1"}, "Rattus norvegicus [10]": {"tested_on": "Rattus norvegicus", "assay": "Decrease in plasma cholesterol level in po dosed Wistar rat after 6 days", "type": "functional, organism-based", "in_short": "(§2)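 Male Wistar rats (170-210 g), housed in pairs with chow and water, were gavaged once daily for 6 days with test lipid in 0.5% (w/v) carboxymethylcellulose at 85 or 250 µmol TTA-equivalent per animal. Controls received palmitic acid in CMC. Plasma triacylglycerol and cholesterol were measured with an enzymatic kit, and liver levels were also determined. Values are mean ± SD, n=5 rats.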"}, "Rattus norvegicus [11]": {"tested_on": "Rattus norvegicus", "assay": "Effect on fatty acid composition in Wistar rat assessed as change in plasma 18;2, n-6 level at dose equivalent to 250 umol of tetradecylthioacetic acid, po after 6 days", "type": "functional"}, "Rattus norvegicus [12]": {"tested_on": "Rattus norvegicus", "assay": "Effect on fatty acid composition in Wistar rat assessed as change in plasma saturated fatty acid level at dose equivalent to 85 umol of tetradecylthioacetic acid, po after 6 days", "type": "functional"}, "Rattus norvegicus [13]": {"tested_on": "Rattus norvegicus", "assay": "Effect on fatty acid composition in Wistar rat assessed as change in liver 18;2, n-6 level at dose equivalent to 250 umol of tetradecylthioacetic acid, po after 6 days", "type": "functional", "in_short": "as §1"}, "Rattus norvegicus [14]": {"tested_on": "Rattus norvegicus", "assay": "Effect on fatty acid composition in Wistar rat assessed as change in liver LCPUFA, n-6 level at dose equivalent to 250 umol of tetradecylthioacetic acid, po after 6 days", "type": "functional", "in_short": "as §1"}, "Rattus norvegicus [15]": {"tested_on": "Rattus norvegicus", "assay": "Effect on fatty acid composition in Wistar rat assessed as change in liver PUFA level at dose equivalent to 85 umol of tetradecylthioacetic acid, po after 6 days", "type": "functional", "in_short": "as §1"}, "Rattus norvegicus [16]": {"tested_on": "Rattus norvegicus", "assay": "Increase in [1-14C]palmitoyl-CoA oxidation in po dosed Wistar rat liver homogenate after 6 days", "type": "functional, organism-based", "in_short": "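Rats were dosed by gastric intubation for 6 days with 85 or 250 µmol TTA-equivalent in 0.5% CMC, with palmitic acid controls. Liver was homogenized in 0.25 M sucrose, 10 mM HEPES pH 7.4, 1 mM EDTA at 0-4 °C. Palmitoyl-CoA oxidation was read as acid-soluble products from [1-14C]-palmitoyl-CoA in the postnuclear fraction. Mean ± SD, n=5.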"}, "Rattus norvegicus [17]": {"tested_on": "Rattus norvegicus", "assay": "Effect on fatty acid composition in Wistar rat assessed as change in plasma LCPUFA, n-6 level at dose equivalent to 250 umol of tetradecylthioacetic acid, po after 6 days", "type": "functional"}, "Rattus norvegicus [18]": {"tested_on": "Rattus norvegicus", "assay": "Effect on fatty acid composition in Wistar rat assessed as change in liver LCn-6/18:2 level at dose equivalent to 85 umol of tetradecylthioacetic acid, po after 6 days", "type": "functional", "in_short": "as §1"}, "Rattus norvegicus [19]": {"tested_on": "Rattus norvegicus", "assay": "Effect on fatty acid composition in Wistar rat assessed as change in plasma PUFA level at dose equivalent to 85 umol of tetradecylthioacetic acid, po after 6 days", "type": "functional"}, "Rattus norvegicus [20]": {"tested_on": "Rattus norvegicus", "assay": "Effect on fatty acid composition in Wistar rat assessed as change in liver PUFA level at dose equivalent to 250 umol of tetradecylthioacetic acid, po after 6 days", "type": "functional", "in_short": "as §1"}, "Rattus norvegicus [21]": {"tested_on": "Rattus norvegicus", "assay": "Effect on fatty acid composition in Wistar rat assessed as change in liver LCPUFA, n-6 level at dose equivalent to 85 umol of tetradecylthioacetic acid, po after 6 days", "type": "functional", "in_short": "as §1"}, "Rattus norvegicus [22]": {"tested_on": "Rattus norvegicus", "assay": "Effect on fatty acid composition in Wistar rat assessed as change in plasma saturated fatty acid level at dose equivalent to 250 umol of tetradecylthioacetic acid, po after 6 days", "type": "functional"}, "Rattus norvegicus [23]": {"tested_on": "Rattus norvegicus", "assay": "Effect on fatty acid composition in Wistar rat assessed as change in plasma LCPUFA, n-6 level at dose equivalent to 85 umol of tetradecylthioacetic acid, po after 6 days", "type": "functional"}, "Rattus norvegicus [24]": {"tested_on": "Rattus norvegicus", "assay": "Decrease in plasma triacylglycerol level in po dosed Wistar rat after 6 days", "type": "functional, organism-based", "in_short": "as §2"}, "Rattus norvegicus [25]": {"tested_on": "Rattus norvegicus", "assay": "Effect on fatty acid composition in Wistar rat assessed as change in liver saturated fatty acid level at dose equivalent to 250 umol of tetradecylthioacetic acid, po after 6 days", "type": "functional", "in_short": "as §1"}, "Rattus norvegicus [26]": {"tested_on": "Rattus norvegicus", "assay": "Plasma concentration in Wistar rat assessed as tetradecylthioacetic acid at dose equivalent to 85 umol of tetradecylthioacetic acid, po after 6 days", "type": "ADME, organism-based", "conditions": "in vivo, 144 h"}, "Rattus norvegicus [27]": {"tested_on": "Rattus norvegicus", "assay": "Induction of PPAR-alpha-regulated fatty acyl-CoA oxidase activity in po dosed Wistar rat after 6 days", "type": "functional, organism-based", "in_short": "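Rats were dosed by gastric intubation for 6 days at 85 or 250 µmol TTA-equivalent in 0.5% CMC, with palmitic acid controls. Fatty acyl-CoA oxidase was measured in the liver postnuclear fraction by a coupled assay, following H2O2 production as the rise in dichlorofluorescein absorbance with palmitoyl-CoA. Mean ± SD, n=5.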"}, "Rattus norvegicus [28]": {"tested_on": "Rattus norvegicus", "assay": "Effect on fatty acid composition in Wistar rat assessed as change in plasma MUFA level at dose equivalent to 250 umol of tetradecylthioacetic acid, po after 6 days", "type": "functional"}, "Rattus norvegicus [29]": {"tested_on": "Rattus norvegicus", "assay": "Effect on fatty acid composition in Wistar rat assessed as change in liver MUFA level at dose equivalent to 85 umol of tetradecylthioacetic acid, po after 6 days", "type": "functional", "in_short": "as §1"}, "Rattus norvegicus [30]": {"tested_on": "Rattus norvegicus", "assay": "Effect on fatty acid composition in Wistar rat assessed as change in plasma PUFA level at dose equivalent to 250 umol of tetradecylthioacetic acid, po after 6 days", "type": "functional"}, "Rattus norvegicus [31]": {"tested_on": "Rattus norvegicus", "assay": "Effect on fatty acid composition in Wistar rat assessed as change in liver LCn-6/18:2 level at dose equivalent to 250 umol of tetradecylthioacetic acid, po after 6 days", "type": "functional", "in_short": "as §1"}, "Rattus norvegicus [32]": {"tested_on": "Rattus norvegicus", "assay": "Plasma concentration in Wistar rat assessed as tetradecylthioacetic acid at dose equivalent to 250 umol of tetradecylthioacetic acid, po after 6 days", "type": "ADME, organism-based", "conditions": "in vivo, 144 h"}}}
{"compound": "CCCCCCCCCCCCCCSCC(=O)OCC(COC(=O)CSCCCCCCCCCCCCCC)OC(=O)CSCCCCCCCCCCCCCC", "note": "[TRITETRADECYLTHIOACETYL GLYCEROL]", "values": [{"measurement": "Activity", "setting": "Rattus norvegicus [1]", "value": 0.98, "unit": "%"}, {"measurement": "Activity", "setting": "Rattus norvegicus [2]", "value": "Dose-dependent effect"}, {"measurement": "Activity", "setting": "Rattus norvegicus [3]", "value": 19.73, "unit": "%"}, {"measurement": "Activity", "setting": "Rattus norvegicus [4]", "value": 15.91, "unit": "%"}, {"measurement": "Activity", "setting": "Rattus norvegicus [5]", "value": 21.8, "unit": "%"}, {"measurement": "Drug uptake", "setting": "Liver", "value": 0.69, "unit": "%"}, {"measurement": "Drug uptake", "setting": "Liver; in the assay text read “equivalent to 250 umol” for “equivalent to 85 umol”", "value": 2.04, "unit": "%"}, {"measurement": "Activity", "setting": "Rattus norvegicus [6]", "value": "Dose-dependent effect"}, {"measurement": "Activity", "setting": "Rattus norvegicus [7]", "value": 1.22, "unit": "%"}, {"measurement": "Activity", "setting": "Rattus norvegicus [8]", "value": 11.28, "unit": "%"}, {"measurement": "Activity", "setting": "Rattus norvegicus [9]", "value": 39.82, "unit": "%"}, {"measurement": "Activity", "setting": "Rattus norvegicus [10]", "value": "Dose-dependent effect"}, {"measurement": "Activity", "setting": "Rattus norvegicus [11]", "value": 18.25, "unit": "%"}, {"measurement": "Activity", "setting": "Rattus norvegicus [12]", "value": 36.21, "unit": "%"}, {"measurement": "Activity", "setting": "Rattus norvegicus [13]", "value": 10.7, "unit": "%"}, {"measurement": "Activity", "setting": "Rattus norvegicus [14]", "value": 28.73, "unit": "%"}, {"measurement": "Activity", "setting": "Rattus norvegicus [15]", "value": 5.18, "unit": "%"}, {"measurement": "Activity", "setting": "Rattus norvegicus [16]", "value": "Dose-dependent effect"}, {"measurement": "Activity", "setting": "Rattus norvegicus [17]", "value": 22.24, "unit": "%"}, {"measurement": "Activity", "setting": "Rattus norvegicus [18]", "value": 2.3, "unit": "%"}, {"measurement": "Activity", "setting": "Rattus norvegicus [19]", "value": 2.35, "unit": "%"}, {"measurement": "Activity", "setting": "Rattus norvegicus [20]", "value": 4.97, "unit": "%"}, {"measurement": "Activity", "setting": "Rattus norvegicus [21]", "value": 25.81, "unit": "%"}, {"measurement": "Activity", "setting": "Rattus norvegicus [22]", "value": 34.67, "unit": "%"}, {"measurement": "Activity", "setting": "Rattus norvegicus [23]", "value": 19.08, "unit": "%"}, {"measurement": "Activity", "setting": "Rattus norvegicus [24]", "value": "Dose-dependent effect"}, {"measurement": "Activity", "setting": "Rattus norvegicus [25]", "value": 38.98, "unit": "%"}, {"measurement": "Drug uptake", "setting": "Rattus norvegicus [26]", "value": 0.51, "unit": "%"}, {"measurement": "Activity", "setting": "Rattus norvegicus [27]", "value": "Dose-dependent effect"}, {"measurement": "Activity", "setting": "Rattus norvegicus [28]", "value": 21.63, "unit": "%"}, {"measurement": "Activity", "setting": "Rattus norvegicus [29]", "value": 17.27, "unit": "%"}, {"measurement": "Activity", "setting": "Rattus norvegicus [30]", "value": 2.29, "unit": "%"}, {"measurement": "Activity", "setting": "Rattus norvegicus [31]", "value": 2.7, "unit": "%"}, {"measurement": "Drug uptake", "setting": "Rattus norvegicus [32]", "value": 1.49, "unit": "%"}]}
